Experimental data as given in ChEMBL document CHEMBL1629494, “New amino acid esters of salicylanilides active against MDR-TB and other microbes” (Eur J Med Chem, 2010).
In brackets after ≈: the same amount, converted by molar mass.

Legend:
Assay type in all cases: functional
[1] = system: Mycobacterium tuberculosis; test: Antimycobacterial activity against drug-sensitive Mycobacterium tuberculosis
[2] = system: Mycobacterium avium; test: Antimycobacterial activity against Mycobacterium avium
[3] = system: Mycobacterium kansasii; test: Antimycobacterial activity against Mycobacterium kansasii
[4] = system: Mycobacterium tuberculosis; test: Antimycobacterial activity against Mycobacterium tuberculosis H37Rv 331/88 after 14 days by micromethod; settings: H37Rv 331/88, 336 h
Outline: (§1)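 Micromethod in Sula semisynthetic medium, with compounds added as DMSO solutions at 1000, 500, 250, 125, 62, 32, 16, 8, 4, 2, 1, 0.5, 0.25. Inoculum dilutions: H37Rv 10^-3; M. avium 330/88 10^-5; M. kansasii 235/80 10^-4; M. kansasii 6509/96 10^-5. Incubated at 37 °C, read at 14 and 21 days, and at 7 days for M. kansasii. MIC was the lowest concentration inhibiting growth.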

[5] = system: Mycobacterium tuberculosis; test: Antimycobacterial activity against Mycobacterium tuberculosis H37Rv 331/88 after 21 days by micromethod; settings: H37Rv 331/88, 504 h; outline: as §1
[6] = system: Mycobacterium avium; test: Antimycobacterial activity against multidrug-resistant Mycobacterium avium 330/88 after 14 days by micromethod; settings: 330/88, 336 h; outline: as §1
[7] = system: Mycobacterium avium; test: Antimycobacterial activity against multidrug-resistant Mycobacterium avium 330/88 after 21 days by micromethod; settings: 330/88, 504 h; outline: as §1
[8] = system: Mycobacterium kansasii; test: Antimycobacterial activity against Mycobacterium kansasii 235/80 after 7 days by micromethod; settings: 235/80, 168 h; outline: as §1
[9] = system: Mycobacterium kansasii; test: Antimycobacterial activity against Mycobacterium kansasii 235/80 after 14 days by micromethod; settings: 235/80, 336 h; outline: as §1
[10] = system: Mycobacterium kansasii; test: Antimycobacterial activity against Mycobacterium kansasii 235/80 after 21 days by micromethod; settings: 235/80, 504 h; outline: as §1
[11] = system: Mycobacterium kansasii; test: Antimycobacterial activity against Mycobacterium kansasii 6509/96 after 7 days by micromethod; settings: 6509/96, 168 h; outline: as §1
[12] = system: Mycobacterium kansasii; test: Antimycobacterial activity against Mycobacterium kansasii 6509/96 after 14 days by micromethod; settings: 6509/96, 336 h; outline: as §1
[13] = system: Mycobacterium kansasii; test: Antimycobacterial activity against Mycobacterium kansasii 6509/96 after 21 days by micromethod; settings: 6509/96, 504 h; outline: as §1
[14] = system: Enterococcus sp.; test: Antibacterial activity against Enterococcus sp. J14365/08 after 48 hrs by broth microdilution method; settings: J14365/08, 48 h
Outline: (§2)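 Broth microdilution following […], with twofold compound dilutions in Mueller-Hinton bouillon. Incubated 24 and 48 h at 35 °C in the dark in a humid atmosphere. MIC (IC80) was taken as ≥80% growth reduction versus control, read visually and photometrically.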

[15] = system: Escherichia coli; test: Antibacterial activity against Escherichia coli CCM 4517 after 24 hrs by broth microdilution method; settings: CCM 4517, 24 h; outline: as §2
[16] = system: Escherichia coli; test: Antibacterial activity against Escherichia coli CCM 4517 after 48 hrs by broth microdilution method; settings: CCM 4517, 48 h; outline: as §2
[17] = system: Klebsiella pneumoniae; test: Antibacterial activity against Klebsiella pneumoniae D11750/08 after 24 hrs by broth microdilution method; settings: D11750/08, 24 h; outline: as §2
[18] = system: Klebsiella pneumoniae; test: Antibacterial activity against Klebsiella pneumoniae D11750/08 after 48 hrs by broth microdilution method; settings: D11750/08, 48 h; outline: as §2
[19] = system: Candida albicans; test: Antifungal activity against Candida albicans ATCC 44859 after 24 hrs by broth microdilution method; settings: ATCC 44859, 24 h
[20] = system: Candida albicans; test: Antifungal activity against Candida albicans ATCC 44859 after 48 hrs by broth microdilution method; settings: ATCC 44859, 48 h
[21] = system: Candida tropicalis; test: Antifungal activity against Candida tropicalis 156 after 24 hrs by broth microdilution method; settings: Candida tropicalis, 156, 24 h
[22] = system: Candida tropicalis; test: Antifungal activity against Candida tropicalis 156 after 48 hrs by broth microdilution method; settings: Candida tropicalis, 156, 48 h
[23] = system: Pichia kudriavzevii; test: Antifungal activity against Candida krusei E28 after 24 hrs by broth microdilution method; settings: E28, 24 h
[24] = system: Pichia kudriavzevii; test: Antifungal activity against Candida krusei E28 after 48 hrs by broth microdilution method; settings: E28, 48 h
[25] = system: Nakaseomyces glabratus; test: Antifungal activity against Candida glabrata 20/I after 24 hrs by broth microdilution method
[26] = system: Nakaseomyces glabratus; test: Antifungal activity against Candida glabrata 20/I after 48 hrs by broth microdilution method
[27] = system: Trichosporon beigelii; test: Antifungal activity against Trichosporon beigelii 1188 after 24 hrs by broth microdilution method; settings: Trichosporon beigelii, 1188, 24 h
[28] = system: Trichosporon beigelii; test: Antifungal activity against Trichosporon beigelii 1188 after 48 hrs by broth microdilution method; settings: Trichosporon beigelii, 1188, 48 h
[29] = system: Aspergillus fumigatus; test: Antifungal activity against Aspergillus fumigatus 231 after 24 hrs by broth microdilution method; settings: Aspergillus fumigatus, 231, 24 h
[30] = system: Aspergillus fumigatus; test: Antifungal activity against Aspergillus fumigatus 231 after 48 hrs by broth microdilution method; settings: Aspergillus fumigatus, 231, 48 h
[31] = system: Lichtheimia corymbifera; test: Antifungal activity against Absidia corymbifera 272 after 24 hrs by broth microdilution method; settings: Lichtheimia corymbifera, 272, 24 h
[32] = system: Lichtheimia corymbifera; test: Antifungal activity against Absidia corymbifera 272 after 48 hrs by broth microdilution method; settings: Lichtheimia corymbifera, 272, 48 h
[33] = system: Trichophyton mentagrophytes; test: Antifungal activity against Trichophyton mentagrophytes after 24 hrs by broth microdilution method
[34] = system: Trichophyton mentagrophytes; test: Antifungal activity against Trichophyton mentagrophytes after 48 hrs by broth microdilution method
[35] = system: Staphylococcus aureus; test: Antibacterial activity against Staphylococcus aureus CCM 4516/08 after 24 hrs by broth microdilution method; settings: CCM 4516/08, 24 h; outline: as §2
[36] = system: Staphylococcus aureus; test: Antibacterial activity against Staphylococcus aureus CCM 4516/08 after 48 hrs by broth microdilution method; settings: CCM 4516/08, 48 h; outline: as §2
[37] = system: Staphylococcus aureus; test: Antibacterial activity against methicillin-resistant Staphylococcus aureus H5996/08 after 24 hrs by broth microdilution method; settings: H5996/08, 24 h; outline: as §2
[38] = system: Staphylococcus aureus; test: Antibacterial activity against methicillin-resistant Staphylococcus aureus H5996/08 after 48 hrs by broth microdilution method; settings: H5996/08, 48 h; outline: as §2
[39] = system: Staphylococcus epidermidis; test: Antibacterial activity against Staphylococcus epidermidis H6966/08 after 24 hrs by broth microdilution method; settings: H6966/08, 24 h; outline: as §2
[40] = system: Staphylococcus epidermidis; test: Antibacterial activity against Staphylococcus epidermidis H6966/08 after 48 hrs by broth microdilution method; settings: H6966/08, 48 h; outline: as §2
[41] = system: Enterococcus sp.; test: Antibacterial activity against Enterococcus sp. J14365/08 after 24 hrs by broth microdilution method; settings: J14365/08, 24 h; outline: as §2

CC(=O)N[C@@H](Cc1ccccc1)C(=O)Oc1ccc(Cl)cc1C(=O)Nc1cccc(Cl)c1
MIC [1]: 1 µM (≈ 0.471 µg/mL) | MIC [2]: 1 µM (≈ 0.471 µg/mL) | MIC [3]: 1 µM (≈ 0.471 µg/mL) | MIC [4]: 2 µM (≈ 0.943 µg/mL) | MIC [5]: 4 µM (≈ 1.89 µg/mL) | MIC [6]: 8 µM (≈ 3.77 µg/mL) | MIC [7]: 32 µM (≈ 15.1 µg/mL) | MIC [8]: 8 µM (≈ 3.77 µg/mL) | MIC [9]: 8 µM (≈ 3.77 µg/mL) | MIC [10]: 8 µM (≈ 3.77 µg/mL) | MIC [11]: 2 µM (≈ 0.943 µg/mL) | MIC [12]: 8 µM (≈ 3.77 µg/mL) | MIC [13]: 8 µM (≈ 3.77 µg/mL)

CC(=O)N[C@@H](Cc1ccccc1)C(=O)Oc1cc(Cl)ccc1C(=O)Nc1cccc(Cl)c1
MIC [14]: > 125 µM | MIC [15]: > 125 µM | MIC [16]: > 125 µM | MIC [17]: > 125 µM | MIC [18]: > 125 µM | MIC [19]: > 125 µM | MIC [20]: > 125 µM | MIC [21]: > 125 µM | MIC [22]: > 125 µM | MIC [23]: > 125 µM | MIC [24]: > 125 µM | MIC [25]: > 125 µM | MIC [26]: > 125 µM | MIC [27]: 125 µM (≈ 58.9 µg/mL) | MIC [28]: > 125 µM | MIC [29]: > 125 µM | MIC [30]: > 125 µM | MIC [31]: 62.5 µM (≈ 29.5 µg/mL) | MIC [32]: > 125 µM | MIC [33]: 62.5 µM (≈ 29.5 µg/mL) | MIC [34]: > 125 µM | MIC [1]: 1 µM (≈ 0.471 µg/mL) | MIC [2]: 1 µM (≈ 0.471 µg/mL) | MIC [3]: 1 µM (≈ 0.471 µg/mL) | MIC [4]: 2 µM (≈ 0.943 µg/mL) | MIC [5]: 4 µM (≈ 1.89 µg/mL) | MIC [6]: 4 µM (≈ 1.89 µg/mL) | MIC [7]: 8 µM (≈ 3.77 µg/mL) | MIC [8]: 4 µM (≈ 1.89 µg/mL) | MIC [9]: 4 µM (≈ 1.89 µg/mL) | MIC [10]: 8 µM (≈ 3.77 µg/mL) | MIC [11]: 2 µM (≈ 0.943 µg/mL) | MIC [12]: 4 µM (≈ 1.89 µg/mL) | MIC [13]: 8 µM (≈ 3.77 µg/mL) | MIC [35]: 31.2 µM (≈ 14.7 µg/mL) | MIC [36]: 125 µM (≈ 58.9 µg/mL) | MIC [37]: 125 µM (≈ 58.9 µg/mL) | MIC [38]: 125 µM (≈ 58.9 µg/mL) | MIC [39]: 62.5 µM (≈ 29.5 µg/mL) | MIC [40]: 125 µM (≈ 58.9 µg/mL) | MIC [41]: 125 µM (≈ 58.9 µg/mL)

CC(=O)N[C@@H](Cc1ccccc1)C(=O)Oc1ccc(Cl)cc1C(=O)Nc1ccc(Cl)cc1
MIC [14]: > 125 µM | MIC [15]: > 125 µM | MIC [16]: > 125 µM | MIC [17]: > 125 µM | MIC [18]: > 125 µM | MIC [19]: > 125 µM | MIC [20]: > 125 µM | MIC [21]: > 125 µM | MIC [22]: > 125 µM | MIC [23]: > 125 µM | MIC [24]: > 125 µM | MIC [25]: > 125 µM | MIC [26]: > 125 µM | MIC [27]: 3.9 µM (≈ 1.84 µg/mL) | MIC [28]: 3.9 µM (≈ 1.84 µg/mL) | MIC [29]: 31.2 µM (≈ 14.7 µg/mL) | MIC [30]: 125 µM (≈ 58.9 µg/mL) | MIC [31]: 3.9 µM (≈ 1.84 µg/mL) | MIC [32]: 15.6 µM (≈ 7.36 µg/mL) | MIC [33]: 31.2 µM (≈ 14.7 µg/mL) | MIC [34]: 62.5 µM (≈ 29.5 µg/mL) | MIC [1]: 1 µM (≈ 0.471 µg/mL) | MIC [2]: 1 µM (≈ 0.471 µg/mL) | MIC [3]: 1 µM (≈ 0.471 µg/mL) | MIC [4]: 4 µM (≈ 1.89 µg/mL) | MIC [5]: 4 µM (≈ 1.89 µg/mL) | MIC [6]: 8 µM (≈ 3.77 µg/mL) | MIC [7]: 16 µM (≈ 7.54 µg/mL) | MIC [8]: 4 µM (≈ 1.89 µg/mL) | MIC [9]: 4 µM (≈ 1.89 µg/mL) | MIC [10]: 4 µM (≈ 1.89 µg/mL) | MIC [11]: 2 µM (≈ 0.943 µg/mL) | MIC [12]: 4 µM (≈ 1.89 µg/mL) | MIC [13]: 8 µM (≈ 3.77 µg/mL) | MIC [35]: 62.5 µM (≈ 29.5 µg/mL) | MIC [36]: > 125 µM | MIC [37]: 125 µM (≈ 58.9 µg/mL) | MIC [38]: > 125 µM | MIC [39]: 125 µM (≈ 58.9 µg/mL) | MIC [40]: > 125 µM | MIC [41]: 125 µM (≈ 58.9 µg/mL)
